Screens from PubChem.
Fibroblast inh = blocks proliferation of human lung fibroblasts; LL 47 human lung fibroblast viability, ATP luminescence; active compounds read low; 1.1% of 85,000 active; viability, % at 10 µM;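 active = viability at or below 50% in the single dose screen; inactive = viability above 50%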;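 note: compound exposure lasted 72 h before the ATP readout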
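test system = LL 47 human lung fibroblasts | amount = 1,150 fibroblasts seeded per well | medium = 15% FBS in IMEM | times = overnight cell rest, 72 h compound treatment at 37 °C | measured by = CellTiter-Glo luminescence measuring cellular ATP | read-out = viability percentage against median untreated-cell control | benchmarks = cell-only wells, no compound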
H69AR inhibit = blocks growth of human H69AR lung tumor cells | H69AR lung tumor viability, ATP luminescence, 72 h; active compounds read low | viability, % at 10 µM | 6% of 85,000 active | AID 598;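 active = viability at or below 40%; inactive = viability above 40%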;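 note: multidrug resistant small cell line overexpressing MRP-1 efflux transporter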
HCT116 PTEN-null = suppresses growth of cells with PTEN deletion. HCT116 PTEN-null viability, CellTiter-Glo, 60 h; active compounds read low. viability, % at 10 µM. 1.2% of 140,000 active;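 active = viability at or below a set limit, 4 SD under the median of all tested compounds, cut at about 3.7% in these data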;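 note: PTEN knockout HCT116 line with beta catenin targeted HCT116 as companion control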
HUVEC inhibit = blocks proliferation of human endothelial cells; HUVEC proliferation, CellTiter-Glo luminescence, 72 h; active compounds read low; 1.1% of 86,000 active; viability, % at 10 µM (by protocol);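 active = viability at or below 30%; inactive = viability above 30%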
bCat KO growth = beta-catenin-lacking colon tumor cell growth suppression; HCT116 beta-catenin knockout viability, CellTiter-Glo, 60 h; active compounds read low; viability, % at 10 µM; 1.5% of 140,000 active; AID 818;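 active = viability at or under a set limit, the compound median less 4 SD, cut at about 6% in these data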
Each line names hits and unclear results; the compound was inactive in the other large screens. The entries come from a sample that favours hits as a whole.

CCN1/C(=C/c2ccc3ccccc3[n+]2CC)C=Cc2ccccc21	Fibroblast inh 18, H69AR inhibit 2.2, HCT116 PTEN-null 1.5, bCat KO growth 1.8
O=C(OCC#CCSc1nnc(-c2ccccc2)o1)c1cccs1	none
COC(=O)/C=c1/s/c(=C(/C#N)C(=O)N2CCCCC2)n(-c2ccccc2)c1=O	H69AR inhibit 36
CCc1nc(NCCCn2ccnc2)c2oc3ccccc3c2n1	none
C=CCn1c(NC(=O)c2ccccc2)c(C#N)c2nc3ccccc3nc21	none (no result: HCT116 PTEN-null, bCat KO growth)
COc1ccccc1N1CCN(Cc2nc(N)nc(Nc3ccc(C)cc3)n2)CC1	H69AR inhibit 3.0
Cn1c(CN2CCN(C(=O)c3ccc(F)cc3)CC2)nc2cc([N+](=O)[O-])ccc21	none (no result: Fibroblast inh, H69AR inhibit, HUVEC inhibit)
CCOC(=O)CS(=O)(=O)c1nc(-c2ccc(F)cc2)cc(C(F)(F)F)n1	Fibroblast inh 2.9, H69AR inhibit 4.4, HUVEC inhibit 24
Cc1ccc(Nc2nc(N)nc(CN3CCN(c4ccccc4F)CC3)n2)cc1	none
COc1cc(C(=O)NCC(=O)N/N=C(/C)c2cccs2)cc(OC)c1OC	none (no result: Fibroblast inh, H69AR inhibit, HUVEC inhibit)
COc1ccccc1NC(=O)CSc1nnnn1-c1ccc(C)cc1	none
Cc1cccc(C)c1OCC(=O)OC/C(O)=C(\C#N)c1nc2ccccc2[nH]1	none (no result: Fibroblast inh, H69AR inhibit, HUVEC inhibit)
CCOC(=O)C1C(c2ccc(O)c(O)c2)NC(=S)NC1(O)C(F)(F)F (stereo unspecified)	none (no result: Fibroblast inh, H69AR inhibit, HUVEC inhibit)
Cn1c(SCC(=O)Nc2cccc(Br)c2)nnc1-c1cc2ccccc2o1	HCT116 PTEN-null 2.2, bCat KO growth 2.6
O=C(CN1CCN(S(=O)(=O)c2ccc(Br)cc2)CC1)Nc1ccc(F)cc1	H69AR inhibit 1.6
CCc1[nH]nc2c1C(c1ccsc1)C(C#N)=C(N)O2 (stereo unspecified)	none
Nc1cc(CN2C(=O)c3ccccc3C2=O)cc(Cl)c1O	H69AR inhibit 34
COc1ccc(C(=O)NNC(=O)CSc2nnc(COc3ccccc3OC)n2C)cc1	none (no result: Fibroblast inh, H69AR inhibit, HUVEC inhibit)
CC(=O)N1c2ccccc2C(=O)C1N1CCCCC1 (stereo unspecified)	none
CC(=O)[C@H]1CC[C@H]2[C@@H]3CCC4=CC(=O)CC[C@]4(C)[C@H]3CC[C@]12C	H69AR inhibit 29
Cc1ccc(-c2nc(NC(=O)c3nn(C)cc3[N+](=O)[O-])sc2C)cc1	HCT116 PTEN-null 1.4, bCat KO growth 1.4 (no result: Fibroblast inh, H69AR inhibit, HUVEC inhibit)
COC(=O)CSC1=C(C#N)C(c2cccc(F)c2)CC(=O)N1 (stereo unspecified)	H69AR inhibit 28
COc1cc(C2=NOC(C(=O)NCc3cccs3)C2)cc(OC)c1OC (stereo unspecified)	H69AR inhibit 24.0
Cc1cc(C)c(C)c(C(=O)CSc2nnc(-c3ccc4[nH]c(C)c(C)c4c3)o2)c1C	Fibroblast inh 44, H69AR inhibit 8.7
Fc1ccccc1CSc1ncnc2sc3c(c12)CCCC3	none (no result: Fibroblast inh, H69AR inhibit, HUVEC inhibit)
O=C(Nc1ccc([N+](=O)[O-])cn1)c1ccc(Br)o1	none (no result: Fibroblast inh, H69AR inhibit, HUVEC inhibit)
c1ccc(-c2nc(NCc3ccco3)c3ccccc3n2)nc1	H69AR inhibit 16
CC(=O)Cc1nsc(NC(=O)c2ccc(-c3cc(C(F)(F)F)ccc3Cl)o2)n1	none (no result: H69AR inhibit)
COc1ccc(CC(=O)Nc2ccc(-c3nc4cc(C)ccc4o3)c(O)c2)cc1OC	Fibroblast inh 40.0
Cc1cccc(N2CCN(C(=O)c3ccncc3)CC2)c1C	H69AR inhibit 21
Cc1n[nH]c(C)c1N1C(=O)c2cccc3c(N4CCCCCC4)ccc(c23)C1=O	H69AR inhibit 35
CC1(C)Cc2c(C#N)c(SCC(=O)c3ccccc3)nc(N3CCOCC3)c2CO1	Fibroblast inh 48
Cc1cc(C)cc(OCC(=O)OC/C(O)=C(\C#N)c2nc3ccccc3[nH]2)c1	bCat KO growth 3.9 (no result: Fibroblast inh, H69AR inhibit, HUVEC inhibit)
COc1ccc(NC2=Nc3cccc4cccc2c34)cc1	none (no result: Fibroblast inh, H69AR inhibit, HUVEC inhibit)
COc1ccccc1NC(=O)c1oc2ccccc2c1NC(=O)c1cc(OC)c(OC)c(OC)c1	H69AR inhibit 22 (no result: HCT116 PTEN-null, bCat KO growth)
COc1ccc(C(=O)N/N=C/c2cccc3cccnc23)cc1	bCat KO growth 4.9 (no result: Fibroblast inh, H69AR inhibit, HUVEC inhibit)
Cc1ccc(C(NC(=O)NC(C)c2ccccc2)C(Cl)(Cl)Cl)cc1F (stereo unspecified)	HCT116 PTEN-null 3.4, bCat KO growth 6.1 (no result: Fibroblast inh, H69AR inhibit, HUVEC inhibit)
Cc1ccc(S(=O)(=O)NCC(c2ccco2)N2CCOCC2)cc1 (stereo unspecified)	none (no result: Fibroblast inh, H69AR inhibit, HUVEC inhibit)
O=C(Nc1cccc(S(=O)(=O)c2cccc(NC(=O)C3CC3)c2)c1)C1CC1	none
Cc1cccn2c(=O)c3cc(C(=O)NCc4ccco4)c(=N)n(CCc4ccccc4)c3nc12	H69AR inhibit 31 (no result: HCT116 PTEN-null, bCat KO growth)
CCC1CSC(Nc2ccc(C(=O)/C=C/c3ccc(OC)c(OC)c3)cc2)=N1 (stereo unspecified)	HCT116 PTEN-null 3.4, bCat KO growth 3.0 (no result: Fibroblast inh, H69AR inhibit, HUVEC inhibit)
O=C(COC(=O)CCC(=O)c1cccs1)Nc1cc(S(=O)(=O)N2CCOCC2)ccc1Cl	none (no result: Fibroblast inh, H69AR inhibit, HUVEC inhibit)
O=C(CSc1nnc(-c2ccc(F)cc2)o1)c1ccc2c(c1)OCCO2	none
COc1cc2c(cc1OC)CN(C(=O)c1cc3ccccc3oc1=O)CC2	H69AR inhibit 23.6 (no result: Fibroblast inh)
NC1=NC2(CCC(c3ccccc3)CC2)n2c(nc3ccccc32)N1 (stereo unspecified)	H69AR inhibit 8.7
COc1ccc(NC(=O)c2ccccn2)cc1	none (no result: Fibroblast inh, H69AR inhibit, HUVEC inhibit)
Nc1nonc1-c1nc2ccccc2n1Cc1ccccc1	H69AR inhibit 17
COc1ccc(-c2nc(N)ncc2Oc2ccccc2Br)c(O)c1	H69AR inhibit 38
CCCN1CNC(=S)N(CC2CCCO2)C1 (stereo unspecified)	none (no result: Fibroblast inh, H69AR inhibit, HUVEC inhibit)
COc1ccc(N2CC(C(=O)O)CC2=O)cc1 (stereo unspecified)	none
Cc1nc2c(ccc3nc(NC(=O)c4ccc5c(c4)OCCO5)sc32)s1	H69AR inhibit 8.2, HUVEC inhibit 7.8
O=C(Nc1cccc(C(F)(F)F)c1)Nc1ccc(N2CCCC2)c(S(=O)(=O)Nc2ccccc2Cl)c1	HCT116 PTEN-null 1.5, bCat KO growth 1.5 (no result: Fibroblast inh, H69AR inhibit, HUVEC inhibit)
CSc1nc(C2CC2)cc(-c2cccs2)c1C#N	Fibroblast inh 32, H69AR inhibit 8.6, HUVEC inhibit 30
CN(C)S(=O)(=O)c1ccc(S(=O)(=O)Nc2ccc3c(c2)oc2ccccc23)cc1	none
Cc1oc(-c2ccc(Cl)cc2)nc1CN1CCC(C(=O)N2CCc3ccccc3C2)CC1	H69AR inhibit 1.3
O=C1CC(=C2c3ccccc3-c3ccccc32)C(=O)N1CCN1CCN(c2cccc(Cl)c2)CC1	none (no result: HCT116 PTEN-null, bCat KO growth)
CCSc1nc(N)c(C#N)c(-c2ccco2)c1C#N	H69AR inhibit 32
Cc1c(-c2nc(N)nc(Nc3ccccc3F)n2)oc2ccccc12	H69AR inhibit 20
O=C(COC(=O)C1CC2C=CC1C2)Nc1cccc(S(=O)(=O)N2CCCCCC2)c1 (stereo unspecified)	none (no result: Fibroblast inh, H69AR inhibit, HUVEC inhibit)
COc1ccc(-n2ncc3c(N4CCN(c5cc(C)ccc5C)CC4)ncnc32)cc1	none
CC1(C)CC(=O)C(N=Nc2cc(Cl)c(Cl)c(Cl)c2)=C(O)C1	none (no result: Fibroblast inh, H69AR inhibit, HUVEC inhibit)
